Legend:
P-selectin [1] = molecular target: T1, P-selectin (Mus musculus, UniProt Q01102); experiment: Blocking activity using seletin-IgG chimeras in a Selectin P competitive binding assay.
T1 sequence (Q01102 whole entry): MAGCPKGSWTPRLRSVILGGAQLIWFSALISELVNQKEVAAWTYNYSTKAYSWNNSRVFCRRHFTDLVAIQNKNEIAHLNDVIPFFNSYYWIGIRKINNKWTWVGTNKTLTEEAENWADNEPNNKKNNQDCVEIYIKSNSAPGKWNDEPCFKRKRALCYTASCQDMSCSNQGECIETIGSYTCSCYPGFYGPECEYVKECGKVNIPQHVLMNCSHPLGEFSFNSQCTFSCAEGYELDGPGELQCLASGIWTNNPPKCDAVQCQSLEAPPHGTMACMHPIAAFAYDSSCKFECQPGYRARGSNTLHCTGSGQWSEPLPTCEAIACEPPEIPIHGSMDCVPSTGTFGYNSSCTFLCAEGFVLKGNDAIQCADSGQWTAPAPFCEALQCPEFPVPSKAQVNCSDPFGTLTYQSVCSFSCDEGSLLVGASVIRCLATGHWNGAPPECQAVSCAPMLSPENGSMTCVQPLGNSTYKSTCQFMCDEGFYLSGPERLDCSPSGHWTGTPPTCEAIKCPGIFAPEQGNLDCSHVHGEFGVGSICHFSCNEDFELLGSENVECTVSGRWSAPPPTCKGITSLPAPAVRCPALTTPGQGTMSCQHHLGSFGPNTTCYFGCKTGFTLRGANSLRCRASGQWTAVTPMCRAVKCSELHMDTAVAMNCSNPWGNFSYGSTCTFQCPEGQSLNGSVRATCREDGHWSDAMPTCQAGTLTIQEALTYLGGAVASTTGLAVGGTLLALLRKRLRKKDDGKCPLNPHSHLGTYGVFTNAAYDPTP
Summary of the method: (§1)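 Selectin-Ig fusion protein is premixed for 30 min at room temperature with biotin-anti-human IgG (Fc) and streptavidin-alkaline phosphatase (each 1:500 in 1% BSA-PBS). The complex is preincubated 30 min with test compound (final 100, 25, 6.25, 1.56 µM; 10 mM water stock). It is then bound 45 min at 37 °C to wells coated with sLex-pentaceramide and blocked with 5% BSA. Read-out is p-nitrophenylphosphate absorbance, expressed as % binding versus controls.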

E-selectin = molecular target: T2, E-selectin (Mus musculus, UniProt Q00690); experiment: In vitro inhibitory activity against Selectin E-sialyl Lewis X (sLex) binding
T2 sequence (Q00690 whole entry): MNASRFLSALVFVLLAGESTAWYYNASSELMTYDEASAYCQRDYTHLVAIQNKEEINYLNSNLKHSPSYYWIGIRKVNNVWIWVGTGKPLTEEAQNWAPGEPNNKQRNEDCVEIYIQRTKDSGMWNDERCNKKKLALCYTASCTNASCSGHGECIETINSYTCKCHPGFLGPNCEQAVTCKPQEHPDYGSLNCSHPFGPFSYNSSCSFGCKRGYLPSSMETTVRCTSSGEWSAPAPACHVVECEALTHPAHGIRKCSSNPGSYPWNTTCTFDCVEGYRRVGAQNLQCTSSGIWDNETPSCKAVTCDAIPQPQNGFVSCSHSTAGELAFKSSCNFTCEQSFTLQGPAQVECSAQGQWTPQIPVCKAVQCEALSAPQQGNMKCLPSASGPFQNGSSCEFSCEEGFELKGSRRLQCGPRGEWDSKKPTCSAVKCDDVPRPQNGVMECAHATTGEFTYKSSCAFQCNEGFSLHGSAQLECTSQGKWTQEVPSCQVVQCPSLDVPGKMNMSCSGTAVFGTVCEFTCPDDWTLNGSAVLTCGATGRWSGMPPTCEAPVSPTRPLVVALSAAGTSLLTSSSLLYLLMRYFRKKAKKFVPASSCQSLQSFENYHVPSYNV
Summary of the method: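 sLex-pentaceramide (100 pmol/well) dried onto wells, blocked with 5% BSA-PBS 1 h RT. E-selectin-Ig fusion premixed 30 min RT with biotin-anti-human IgG(Fc)/streptavidin-alkaline phosphatase. Compounds (water stock 10 mM; final 100, 25, 6.25, 1.56 µM) preincubated with complex 30 min RT, then added to wells 45 min at 37 °C. Read-out: p-nitrophenylphosphate in diethanolamine pH 9.8; % binding versus no-compound control, background without selectin-Ig.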

L-selectin [2] = molecular target: T3, L-selectin (Mus musculus, UniProt P18337); experiment: Blocking activity using seletin-IgG chimeras in a Selectin L competitive binding assay.; summary of the method: as §1
T3 sequence (P18337 whole entry): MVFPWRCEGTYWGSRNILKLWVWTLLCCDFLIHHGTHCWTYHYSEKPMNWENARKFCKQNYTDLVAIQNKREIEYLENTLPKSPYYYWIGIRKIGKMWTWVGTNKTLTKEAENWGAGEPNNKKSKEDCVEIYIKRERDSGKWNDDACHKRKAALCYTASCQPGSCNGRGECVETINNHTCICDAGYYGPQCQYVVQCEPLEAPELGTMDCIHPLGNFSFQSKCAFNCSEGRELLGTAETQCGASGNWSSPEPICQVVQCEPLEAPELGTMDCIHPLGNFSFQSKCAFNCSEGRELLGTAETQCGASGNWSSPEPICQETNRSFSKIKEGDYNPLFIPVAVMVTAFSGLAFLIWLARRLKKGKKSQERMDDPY

L-selectin [3] = molecular target: T3, L-selectin; experiment: Blocking activity using selectin-IgG chimeras in a Selectin L competitive binding assay.; summary of the method: as §1
P-selectin [4] = molecular target: T1, P-selectin; experiment: Blocking activity using selectin-IgG chimeras in a Selectin P competitive binding assay.; summary of the method: as §1

Structure (SMILES)	IC50 (P-selectin [1]) [µM]	IC50 (E-selectin) [µM]	IC50 (L-selectin [2]) [µM]	IC50 (L-selectin [3]) [µM]	IC50 (P-selectin [4]) [µM]
CCCCCCCCCCCCCCC(CCCCCCCCCCCCCC)CO[C@@H]1O[C@H](CO)[C@@H](O[C@@H]2O[C@H](CO)[C@H](O)[C@H](OS(=O)(=O)O)[C@H]2O)[C@H](O[C@@H]2O[C@@H](C)[C@@H](O)[C@@H](O)[C@@H]2O)[C@H]1O	100	280	30		
CCCCCCCCCCCCCCC(CCCCCCCCCCCCCC)C(=O)N[C@@H](CO[C@@H]1O[C@@H](C)[C@@H](O)[C@H](O)[C@@H]1O)C(=O)N[C@@H](CCC(=O)O)C(=O)NC	2.1	> 1000	18		
CCCCCCCCCCCCCCC(CCCCCCCCCCCCCC)C(=O)N[C@H](CO[C@@H]1O[C@@H](C)[C@@H](O)[C@H](O)[C@@H]1O)C(=O)N[C@@H](CCC(=O)O)C(=O)NC	0.5	13	6		
CC(=O)N[C@H]1[C@H]([C@H](O)[C@H](O)CO)O[C@@](O[C@H]2[C@@H](O)[C@@H](CO)O[C@@H](O[C@@H]([C@H](O[C@@H]3O[C@@H](C)[C@@H](O)[C@@H](O)[C@@H]3O)[C@H](C=O)NC(C)=O)[C@H](O)CO)[C@@H]2O)(C(=O)O)C[C@@H]1O [SIALYL LEWIS X]	> 1000	600	> 1000		

The next lines start with the values.

IC50 (P-selectin [1]) [µM]	IC50 (E-selectin) [µM]	IC50 (L-selectin [2]) [µM]	IC50 (L-selectin [3]) [µM]	IC50 (P-selectin [4]) [µM]	Structure (SMILES)
	> 1000		39	1.9	CCCCCCCCCCCCCCC(CCCCCCCCCCCCCC)C(=O)N[C@H](CO[C@@H]1O[C@@H](C)[C@@H](O)[C@H](O)[C@@H]1O)C(=O)N[C@H](CCC(=O)O)C(=O)NC
0.7	5.5	9.4			CCCCCCCCCCCCCCC(CCCCCCCCCCCCCC)C(=O)N[C@@H](CO[C@@H]1O[C@@H](C)[C@@H](O)[C@H](O)[C@@H]1O)C(=O)N[C@H](CCC(=O)O)C(=O)NC

Reference: ChEMBL document CHEMBL1130380, “Studies on selection blockers. 5. Design, synthesis, and biological profile of sialyl Lewis x mimetics based on modified serine-glutamic acid dipeptides” (J Med Chem, 1997)
